Bioassay records (PubChem BioAssay)
Compounds with a hit are over-represented: about 1.5% of the library has one in this group of screens.
CCR6 antagonist = antagonists of human CCR6 receptor; P51684; CHO-K1 CCR6 PathHunter beta-arrestin, luminescence, CCL20-stimulated; inhibition, % at 20 µM; 340,000 compounds, 0.49% hits; AID 493098;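 active = compounds whose inhibition of the agonist-driven luminescence signal at 20 µM reaches about 50%, limit read from the data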;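 also: cells stimulated with CCL20 at 14 nM final; plate controls were DMSO with CCL20 for no effect and DMSO without agonist for full effect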
APJ ag = APJ receptor agonism | P35414 | CHO-K1 APJ PathHunter beta-arrestin, luminescence; 0% DMSO wells, 100% apelin | activation, % at 20 µM | 330,000 compounds, 0.11% hits | AID 2520;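 active = activation more than six SD over the plate average, tested at 20 µM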;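 also: 0% = DMSO alone and 100% = apelin-13 at 10 nM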
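Test system: CHO-K1 APJ beta-arrestin complementation cell line. Amount: cell density 1000 per well. Controls: DMSO negative, 10 nM Apelin-13 positive. Signal: luminescent beta-gal fragment complementation, chemiluminescent substrate. Read-out basis: agonist-driven arrestin binding to APJ. Timing: compound stimulation 90 min at 25 °C, detection 60 min.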
APJ antag = blocks the human apelin receptor APJ; 330,000 compounds, 0.32% hits; inhibition, % at 20 µM; P35414; CHO-K1 APJ beta-arrestin complementation, luminescence;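 active = inhibition above about 40% at 20 µM, limit read from the data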;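 also: cells challenged with 10 nM apelin-13 agonist together with compound; plate controls were apelin-13 plus DMSO wells for no effect and DMSO wells lacking apelin-13 for full effect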
EBI2 antag = EBI2 (human) antagonism; inhibition, % at 5 µM; 360,000 compounds, 0.81% hits; EBI2 beta-arrestin recruitment, luminescence, 7a,25-OHC stimulated; in the data active = inhibition above about 38%;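 also: enzyme fragment complementation signal reports receptor beta-arrestin coupling in cells; 0% = agonist plus DMSO wells and 100% = wells without agonist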
Target sequence (P32249 whole entry, looked up, the tested form may be a part): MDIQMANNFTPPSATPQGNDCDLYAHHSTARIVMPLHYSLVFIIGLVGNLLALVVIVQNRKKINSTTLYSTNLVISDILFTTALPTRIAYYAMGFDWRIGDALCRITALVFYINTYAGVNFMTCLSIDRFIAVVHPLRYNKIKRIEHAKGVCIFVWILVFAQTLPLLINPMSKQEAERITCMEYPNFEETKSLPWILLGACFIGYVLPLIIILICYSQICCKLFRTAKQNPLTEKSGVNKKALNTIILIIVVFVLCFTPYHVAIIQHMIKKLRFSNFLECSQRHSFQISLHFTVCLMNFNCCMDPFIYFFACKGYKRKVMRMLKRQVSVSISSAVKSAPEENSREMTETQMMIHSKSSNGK
CXCR6 block = CXCR6 (human) receptor inhibition | O00574 | CHO-K1 PathHunter CXCR6 beta-arrestin, luminescence | inhibition, % at 20 µM | 360,000 compounds, 0.36% hits | AID 602244; in the data active = inhibition above about 34%, passing the limit was not always enough;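 also: antagonist mode with CXCL16 agonist at 10 nM final; 0% = 10 nM CXCL16 with DMSO and 100% = unstimulated wells without agonist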
Target sequence (O00574 whole entry, looked up): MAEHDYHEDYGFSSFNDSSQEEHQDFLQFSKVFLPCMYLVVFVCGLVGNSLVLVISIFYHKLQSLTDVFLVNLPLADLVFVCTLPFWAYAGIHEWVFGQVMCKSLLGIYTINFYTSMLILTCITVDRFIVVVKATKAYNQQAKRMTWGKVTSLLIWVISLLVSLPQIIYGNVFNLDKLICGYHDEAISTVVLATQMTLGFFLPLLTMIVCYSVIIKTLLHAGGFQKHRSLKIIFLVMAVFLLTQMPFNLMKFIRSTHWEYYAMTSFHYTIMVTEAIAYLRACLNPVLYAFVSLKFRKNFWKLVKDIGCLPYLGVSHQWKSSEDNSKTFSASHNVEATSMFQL
Active calls of the source: *; · = not tested or not shown.

SMILES	CCR6 antagonist	APJ ag	APJ antag	EBI2 antag	CXCR6 block
CCOc1ccc(C(=O)NC(=S)Nc2ccc(NC(=O)c3ccco3)c(C)c2)cc1[N+](=O)[O-]	50.3*	-5.4	27.2	2.1	23.9
Cc1cccc(C)c1NC(=O)C1(C)CSCC(=O)N1Cc1cccc(C(F)(F)F)c1 (stereo unspecified)	·	·	·	6.2	·
CC1(C)O[C@@H]2[C@H](O1)[C@@H](CO)O[C@H]2n1ccc(=O)[nH]c1=O	-3.3	-2.6	-0.2	-4.9	6.0
Cc1nc2ccc(NC(=O)c3cc([N+](=O)[O-])cc([N+](=O)[O-])c3Cl)cc2s1	96.9*	·	·	-10.4	9.5
Cc1cc(C)n(C(=O)c2ccc([N+](=O)[O-])cc2Cl)n1	-10.3	9.5	-35.4	0.7	-14.4
Cc1ccccc1NC(=S)Nc1cccc2cnccc12	10.3	16.3*	-42.4	-12.4	-8.0
COc1cccc(C(O)c2nc(-c3cccc(F)c3)cs2)c1 (stereo unspecified)	·	·	·	4.6	-3.8
O=[N+]([O-])c1cc([N+](=O)[O-])c2nonc2c1Nc1ccc(O)cc1	51.5*	-0.5	6.9	-2.2	27.6
CC(C)CC(NC(=O)C1CCCN1C(=O)OC(C)(C)C)C(=O)NCC(N)=O (stereo unspecified)	8.9	·	·	3.8	2.2
Cc1ccc2nc3cc([N+](=O)[O-])cc([N+](=O)[O-])c3cc2c1	49.6	·	·	53.4*	22.9
CCC(C)NC(=O)c1cc(Cl)c(NC(=O)C2=C(C)OCCS2)cc1OC (stereo unspecified)	2.0	-1.1	7.8	25.6	2.1
COC(=O)C1=C(C(=O)OC)SC(=C2C(=S)C(C)(C)N(C(=O)CC(C)C)c3ccccc32)S1	49.3	-1.3	37.2	56.2*	31.2
O=C1[C@@H]2Cc3c([nH]c4ccccc34)C(c3cccc([N+](=O)[O-])c3)N2C(=O)CN1CCCO (stereo partly specified)	50.7*	-6.9	35.5	9.6	33.4
COc1ccc(C(=O)N2CCC(C)(C(=O)O)C2)cc1OC (stereo unspecified)	·	·	·	-13.2	-7.1
Cc1cc(C)c(Nc2cc(S(=O)(=O)O)c(N)c3c2C(=O)c2ccccc2C3=O)c(C)c1	54.4*	·	·	16.7	39.2*
Cc1ccc(C)c(N=Nc2nc3ccccc3n2C)c1	31.6	-10.2	14.8	41.5	27.7*
O=C(CCl)c1ccc2c(c1)CCN2C(=O)C1CCCCC1	53.0*	-0.6	31.0	-7.7	31.2
Cc1ccc(-c2oc3ccccc3c(=O)c2O)cc1	43.4	-5.7	-11.7	6.0	51.8*
C(=N\Nc1nc2ccccc2s1)/c1ccccn1	76.9*	-2.3	33.9	·	·
O=C1C(Cc2ccccc2)Nc2ncnc(N3CCCCC3)c2N1Cc1ccc(Cl)cc1 (stereo unspecified)	51.1*	-14.6	-9.4	-2.2	28.4
O=[N+]([O-])c1cc(S(=O)(=O)O)cc([N+](=O)[O-])c1NN(c1ccccc1)c1ccccc1	11.7	-0.5	0.9	5.3	3.4
Cc1ccc(C)c(S(=O)(=O)/N=C2\C=C(NS(=O)(=O)c3ccccc3)C(=O)c3ccccc32)c1	44.6	-3.2	36.8	8.8	33.8
CCOc1ccc(NC(=O)CN(C)S(=O)(=O)c2cccs2)cc1	9.4	1.9	-8.6	-2.6	49.0*
C=CS(=O)(=O)c1c2cc(OC)ccc2nc2ccc(OC)cc12	77.8*	·	·	0.1	48.3*
COc1ccc(/C=C2\SC(=Nc3ccccc3OC)NC2=O)cc1	9.8	-4.8	9.7	1.1	9.2
SMILES	CCR6 antagonist	APJ ag	APJ antag	EBI2 antag	CXCR6 block
CCCCCCSc1cc(-c2nc3ccc(C)cn3c2NCCCC)ccc1OC	12.0	1.0	20.7	31.6	13.2
O=C(CSc1nc(-c2ccco2)cc(C(F)(F)F)n1)NCCCn1ccnc1	-5.3	-2.3	-6.1	-4.3	48.3*
NS(=O)(=O)c1ccc(NNC(=O)c2ccccc2)cc1	-8.2	-0.1	-8.9	-15.5	2.5
Cc1ccc(C(=O)N2CCN(Cc3ccc4c(c3)OCO4)CC2)o1	17.7	2.0	-7.0	-4.2	-6.2
Cc1c[nH]c2cccc(OCC(CNC(C)(C)C)OC(=O)c3ccccc3)c12 (stereo unspecified)	12.3	-4.6	18.9	8.4	2.1
COc1cc(/C=C2\COC/C(=C\c3ccc(O)c(OC)c3)C2=O)ccc1O	56.0*	-9.2	44.2*	15.2	40.7*
COc1cccc(CNS(=O)(=O)c2ccc3c(c2)C(C)(C)C(=O)N3C)c1	0.1	6.4	-7.0	-6.6	-4.5
CCOC(=O)Cc1nnc(NC(=O)CSc2nnc3c(n2)[nH]c2ccccc23)s1	1.6	-0.1	23.6	-3.6	2.5
COc1cccc2cc(/C(C)=N/Nc3nc(-c4cc(C)ccc4C)cs3)c(=O)oc12	10.5	-3.1	30.4	12.1	3.8
CCOC(=O)N1CCN(S(=O)(=O)/C=C/c2ccccc2)CC1	-23.6	-2.8	-9.1	-2.1	3.6
Cc1nc([N+](=O)[O-])c(Br)n1Cc1ccc(Cl)c(Cl)c1	7.7	·	·	50.2*	5.7
CCC(/C=C1\Sc2ccc(OC)cc2N1CC)=C\c1sc2ccc(OC)cc2[n+]1CCCS(=O)(=O)[O-]	76.9*	-3.1	17.9	-9.9	11.0
CCCC(=O)N1CCC(Cc2ccccc2)CC1	1.0	2.0	3.5	4.3	9.2
CCOC(=O)SC1=N/C(=C\c2ccc(N(C)C)cc2)C(=O)S1	50.9*	-8.4	22.2	-24.4	19.5
C=CCNC(=O)/C(C#N)=C\c1cc(Cl)c(O)c(OCC)c1	19.9	·	·	-13.5	11.9
Cc1ccc(C2=CC(=O)C[C@H](c3ccc(Cl)cc3)C2)cc1	23.5	-4.9	-8.2	74.1*	-3.3
Cc1[nH]n(-c2ccccc2)c(=O)c1C=Nc1cccc2cccnc12	52.3*	-13.1	94.2*	95.7*	53.9*
COc1cccc(CC(=O)Nc2cc(S(=O)(=O)N3CCOCC3)ccc2OC)c1	7.4	-6.1	8.4	-1.8	7.9
O=C1C(Br)=C(c2ccccc2)C(c2ccccc2)=C1c1ccccc1	68.3*	·	·	49.1*	20.8
COc1ccccc1/C=C1\SC(=S)N(C(C(=O)O)c2ccccc2)C1=O (stereo unspecified)	12.5	2.5	13.4	9.4	16.8
COc1ccccc1OC(=O)c1cc2ccccc2oc1=O	-6.5	-0.8	11.1	-12.3	-1.0
CN(C(=O)c1cccc(NC(=O)Cc2cccc(NC(=O)C3CCCN(C(=O)C4CCCCC4)C3)c2)c1)C1CC1 (stereo unspecified)	15.3	·	·	-5.7	-1.7
Cc1cccc(NC(=O)Oc2ccc(Cl)c3cccnc23)c1	·	·	·	11.0	45.7*
Cc1oc(-c2cccc(Br)c2)[n+]([O-])c1C	1.3	-4.0	-7.4	-10.6	-0.2
CC(C)c1ccc(/C=C/C(=O)N2CCOCC2)cc1	13.4	-2.8	2.4	29.6	-5.5
C=CCOc1cccc(C(=O)N2CCCC(CCC(=O)NCc3ccccc3F)C2)c1 (stereo unspecified)	-1.1	2.7	15.7	3.9	-1.1
COc1ccc(/C=C2\CN(Cc3ccccc3)C/C(=C\c3ccc(OC)c(O)c3)C2=O)cc1O	19.5	1.6	11.1	-7.1	51.6*
COc1ccc(C(=O)N2CCCC2)cc1	-2.9	-0.7	-11.4	-6.2	-3.2
